Results taken from ChEMBL document CHEMBL1157963, “Characterization of pentasaccharide glycosides from the roots of Ipomoea arborescens” (2006).
In brackets after ≈: the same amount, converted by molar mass.

How the values were obtained:
Type in all cases: functional
Conditions in all cases: read-out: ED50 (the source's name)
OVCAR-5 = test: Cytotoxicity against human OVCAR5 cells
How it was run: (§1)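 Cultured human carcinoma lines were used: colon HCT-15, cervical UISO-SQC-1 and ovarian OVCAR-5. Cells were exposed to a series of concentrations of the purified glycosides, and the cell inhibitory concentration was determined. Maintenance and assay details follow an earlier procedure that is not given here.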

[1] = Cytotoxicity against human UISO-SQC1 cells; how it was run: as §1
HCT-15 = test: Cytotoxicity against human HCT15 cells; how it was run: as §1

Row | SMILES | EC50 (OVCAR-5) | EC50 [1] | EC50 (HCT-15)
1 | CCCCCCCCCCCC(=O)O[C@H]1[C@H](O[C@@H]2[C@@H](O)[C@H]3OC(=O)CCCCCCCCCC(CCCCC)O[C@@H]4O[C@H](CO)[C@@H](O)[C@H](O)[C@H]4O[C@H]3O[C@H]2C)O[C@@H](C)[C@H](O[C@@H]2O[C@@H](C)[C@H](O)[C@@H](OC(=O)C(C)C(C)O)[C@H]2O[C@H]2O[C@H](CO)[C@@H](O)[C@H](O)[C@H]2O)[C@H]1O (some centres undefined) [ARBORESIN 1] | 5 µg/mL (≈ 3.85 µM) | > 5 µg/mL | > 5 µg/mL
2 | CCCCCCCCCCCC(=O)O[C@H]1[C@H](O[C@@H]2[C@@H](O)[C@H]3OC(=O)CCCCCCCCCC(CCCCC)O[C@@H]4O[C@H](CO)[C@@H](O)[C@H](O)[C@H]4O[C@H]3O[C@H]2C)O[C@@H](C)[C@H](O[C@@H]2O[C@@H](C)[C@H](OC(C)=O)[C@@H](OC(=O)C(C)C(C)O)[C@H]2O[C@H]2O[C@H](CO)[C@@H](O)[C@H](O)[C@H]2O)[C@H]1O (some centres undefined) [ARBORESIN 2] | 4.2 µg/mL (≈ 3.13 µM) | > 5 µg/mL | > 5 µg/mL
3 | CCCCCCCCCCCC(=O)O[C@H]1[C@H](O[C@@H]2[C@@H](O)[C@H]3OC(=O)CCCCCCCCCC(CCCCC)O[C@@H]4O[C@H](CO)[C@@H](O)[C@H](O)[C@H]4O[C@H]3O[C@H]2C)O[C@@H](C)[C@H](O[C@@H]2O[C@@H](C)[C@H](OC(=O)CC)[C@@H](OC(=O)C(C)C(C)O)[C@H]2O[C@H]2O[C@H](CO)[C@@H](O)[C@H](O)[C@H]2O)[C@H]1O (some centres undefined) [ARBORESIN 3] | > 5 µg/mL | > 5 µg/mL | > 5 µg/mL
4 | CCCCCCCCCCCC(=O)O[C@H]1[C@H](O[C@@H]2[C@@H](O)[C@H]3OC(=O)CCCCCCCCCC(CCCCC)O[C@@H]4O[C@H](CO)[C@@H](O)[C@H](O)[C@H]4O[C@H]3O[C@H]2C)O[C@@H](C)[C@H](O[C@@H]2O[C@@H](C)[C@H](OC(=O)CCC)[C@@H](OC(=O)C(C)C(C)O)[C@H]2O[C@H]2O[C@H](CO)[C@@H](O)[C@H](O)[C@H]2O)[C@H]1O (some centres undefined) [ARBORESIN 4] | > 5 µg/mL | > 5 µg/mL | > 5 µg/mL
5 | CCCCCCCCCCCC(=O)O[C@H]1[C@H](O[C@@H]2[C@@H](O)[C@H]3OC(=O)CCCCCCCCCC(CCCCC)O[C@@H]4O[C@H](CO)[C@@H](O)[C@H](O)[C@H]4O[C@H]3O[C@H]2C)O[C@@H](C)[C@H](O[C@@H]2O[C@@H](C)[C@H](OC(=O)C(C)CC)[C@@H](OC(=O)C(C)C(C)O)[C@H]2O[C@H]2O[C@H](CO)[C@@H](O)[C@H](O)[C@H]2O)[C@H]1O (some centres undefined) [ARBORESIN 5] | > 5 µg/mL | > 5 µg/mL | > 5 µg/mL
6 | C/C=C/C(=O)O[C@@H]1[C@@H](OC(=O)C(C)C(C)O)[C@@H](O[C@H]2O[C@H](CO)[C@@H](O)[C@H](O)[C@H]2O)[C@H](O[C@@H]2[C@@H](O)[C@@H](OC(=O)CCCCCCCCCCC)[C@H](O[C@@H]3[C@@H](O)[C@H]4OC(=O)CCCCCCCCCC(CCCCC)O[C@@H]5O[C@H](C)[C@@H](O)[C@H](O)[C@H]5O[C@H]4O[C@H]3C)O[C@H]2C)O[C@H]1C (some centres undefined) [MURUCIN 7] | 4.5 µg/mL (≈ 3.33 µM) | > 5 µg/mL | > 5 µg/mL
7 | C/C=C(\C)C(=O)O[C@@H]1[C@@H](OC(=O)C(C)C(C)O)[C@@H](O[C@H]2O[C@H](CO)[C@@H](O)[C@H](O)[C@H]2O)[C@H](O[C@@H]2[C@@H](O)[C@@H](OC(=O)CCCCCCCCCCC)[C@H](O[C@@H]3[C@@H](O)[C@H]4OC(=O)CCCCCCCCCC(CCCCC)O[C@@H]5O[C@H](C)[C@@H](O)[C@H](O)[C@H]5O[C@H]4O[C@H]3C)O[C@H]2C)O[C@H]1C (some centres undefined) [MURUCIN 8] | > 5 µg/mL | > 5 µg/mL | > 5 µg/mL
8 | CCCCCCCCCCCC(=O)O[C@H]1[C@H](O[C@@H]2[C@@H](O)[C@H]3OC(=O)CCCCCCCCCC(CCCCC)O[C@@H]4O[C@H](C)[C@@H](O)[C@H](O)[C@H]4O[C@H]3O[C@H]2C)O[C@@H](C)[C@H](O[C@@H]2O[C@@H](C)[C@H](O)[C@@H](O)[C@H]2O[C@H]2O[C@H](CO)[C@@H](O)[C@H](O)[C@H]2O)[C@H]1O (some centres undefined) [MURUCIN 9] | 4 µg/mL (≈ 3.38 µM) | > 5 µg/mL | > 5 µg/mL
